Experimental data: ChEMBL document CHEMBL3994579, “Synthesis and antibacterial activity of novel 3-O-descladinosylazithromycin derivatives” (2017)
Values after ≈ are worked out from the molar mass of the structure shown.

Experiments:
Type in all cases: functional
[1] = system: Staphylococcus epidermidis; assay: Antibacterial activity against penicillin-resistant Staphylococcus epidermidis clinical isolate by broth microdilution method
Outline: (§1)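 Broth microdilution per NCCL recommendation, read as minimal inhibitory concentration, run alongside azithromycin and clarithromycin references. Strains: S. pneumoniae B1 (erythromycin-resistant, ermB), A22072 (erythromycin-resistant, mefA), AB11 (erythromycin-resistant, erm and mef); S. aureus ATCC29213 ([…]); S. epidermidis clinical isolate (penicillin-resistant, not characterized).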

Escherichia coli = assay: Antibacterial activity against penicillin-susceptible Escherichia coli ATCC 25922 by broth microdilution method
Outline: (§2)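 MICs were determined in vitro by broth microdilution following the NCCL-recommended method. Azithromycin and clarithromycin were run alongside as reference antibiotics on the same strain panel.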

Streptococcus pyogenes [2] = assay: Antibacterial activity against erythromycin-resistant Streptococcus pyogenes R1 clinical isolate by broth microdilution method
Streptococcus pneumoniae [3] = assay: Antibacterial activity against erythromycin-resistant Streptococcus pneumoniae AB11 expressing ermB/mefA genes by broth microdilution method; outline: as §1
Bacillus subtilis = assay: Antibacterial activity against erythromycin/penicillin-susceptible Bacillus subtilis ATCC 9372 by broth microdilution method; outline: as §2
Pseudomonas aeruginosa = assay: Antibacterial activity against penicillin-susceptible Pseudomonas aeruginosa ATCC 27853 by broth microdilution method; outline: as §2
Staphylococcus aureus [4] = assay: Antibacterial activity against erythromycin-susceptible Staphylococcus aureus ATCC 25923 by broth microdilution method; outline: as §2
Streptococcus pyogenes [5] = assay: Antibacterial activity against erythromycin-susceptible Streptococcus pyogenes clinical isolate by broth microdilution method; outline: as §2
Streptococcus pneumoniae [6] = assay: Antibacterial activity against erythromycin-resistant Streptococcus pneumoniae A22072 expressing mefA gene by broth microdilution method; outline: as §1
Streptococcus pneumoniae [7] = assay: Antibacterial activity against erythromycin-resistant Streptococcus pneumoniae B1 expressing ermB gene by broth microdilution method; outline: as §1
Staphylococcus aureus [8] = assay: Antibacterial activity against […] Staphylococcus aureus ATCC 29213 by broth microdilution method; outline: as §1

Compound	MIC [1] [µg/mL]	MIC (Escherichia coli) [µg/mL]	MIC (Streptococcus pyogenes [2]) [µg/mL]	MIC (Streptococcus pneumoniae [3]) [µg/mL]	MIC (Bacillus subtilis) [µg/mL]	MIC (Pseudomonas aeruginosa) [µg/mL]	MIC (Staphylococcus aureus [4]) [µg/mL]	MIC (Streptococcus pyogenes [5]) [µg/mL]	MIC (Streptococcus pneumoniae [6]) [µg/mL]	MIC (Streptococcus pneumoniae [7]) [µg/mL]	MIC (Staphylococcus aureus [8]) [µg/mL]
CC[C@H]1OC(=O)[C@H](C)[C@@H](OC(=O)Nc2cccc(C)c2)[C@H](C)[C@@H](O[C@@H]2O[C@H](C)C[C@H](N(C)C)[C@H]2O)[C@](C)(O)C[C@@H](C)CN(C)[C@H](C)[C@@H](OC(=O)NCc2ccc(OC)cc2)[C@]1(C)O	32 (≈ 36.1 µM)	128 (≈ 144 µM)	128 (≈ 144 µM)	16 (≈ 18 µM)	16 (≈ 18 µM)	128 (≈ 144 µM)	16 (≈ 18 µM)	1 (≈ 1.13 µM)	8 (≈ 9.02 µM)	128 (≈ 144 µM)	128 (≈ 144 µM)
CC[C@H]1OC(=O)[C@H](C)[C@@H](OC(=O)Nc2ccccc2)[C@H](C)[C@@H](O[C@@H]2O[C@H](C)C[C@H](N(C)C)[C@H]2O)[C@](C)(O)C[C@@H](C)CN(C)[C@H](C)[C@@H](OC(=O)NCc2ccccc2)[C@]1(C)O	32 (≈ 38 µM)	64 (≈ 75.9 µM)	64 (≈ 75.9 µM)	2 (≈ 2.37 µM)	8 (≈ 9.49 µM)	64 (≈ 75.9 µM)	32 (≈ 38 µM)	2 (≈ 2.37 µM)	16 (≈ 19 µM)	128 (≈ 152 µM)	128 (≈ 152 µM)
CC[C@H]1OC(=O)[C@H](C)[C@@H](O[C@H]2C[C@@](C)(OC)[C@@H](O)[C@H](C)O2)[C@H](C)[C@@H](O[C@@H]2O[C@H](C)C[C@H](N(C)C)[C@H]2O)[C@](C)(O)C[C@@H](C)CN(C)[C@H](C)[C@@H](O)[C@]1(C)O [AZITHROMYCIN]	0.25 (≈ 0.334 µM)	64 (≈ 85.4 µM)	256 (≈ 342 µM)	256 (≈ 342 µM)	1 (≈ 1.34 µM)	32 (≈ 42.7 µM)	0.25 (≈ 0.334 µM)	0.03 (≈ 0.0401 µM)	4 (≈ 5.34 µM)	256 (≈ 342 µM)	4 (≈ 5.34 µM)
CC[C@H]1OC(=O)[C@H](C)[C@@H](O)[C@H](C)[C@@H](O[C@@H]2O[C@H](C)C[C@H](N(C)C)[C@H]2OC(=O)Nc2cccc(OC)c2)[C@](C)(O)C[C@@H](C)CN(C)[C@H](C)[C@H]2OC(=O)O[C@@]21C	64 (≈ 83.6 µM)	64 (≈ 83.6 µM)	128 (≈ 167 µM)	32 (≈ 41.8 µM)	128 (≈ 167 µM)	64 (≈ 83.6 µM)	32 (≈ 41.8 µM)	2 (≈ 2.61 µM)	16 (≈ 20.9 µM)	128 (≈ 167 µM)	128 (≈ 167 µM)
CC[C@H]1OC(=O)[C@H](C)[C@@H](OC(=O)Nc2ccccc2)[C@H](C)[C@@H](O[C@@H]2O[C@H](C)C[C@H](N(C)C)[C@H]2OC(C)=O)[C@](C)(O)C[C@@H](C)CN(C)[C@H](C)[C@H]2OC(=O)O[C@@]21C	16 (≈ 20.6 µM)	32 (≈ 41.1 µM)	128 (≈ 165 µM)	64 (≈ 82.3 µM)	32 (≈ 41.1 µM)	64 (≈ 82.3 µM)	32 (≈ 41.1 µM)	0.25 (≈ 0.321 µM)	4 (≈ 5.14 µM)	128 (≈ 165 µM)	128 (≈ 165 µM)
CCCCCNC(=O)O[C@H]1[C@H](C)[C@@H](O[C@@H]2O[C@H](C)C[C@H](N(C)C)[C@H]2OC(C)=O)[C@](C)(O)C[C@@H](C)CN(C)[C@H](C)[C@H]2OC(=O)O[C@]2(C)[C@@H](CC)OC(=O)[C@@H]1C	32 (≈ 41.5 µM)	128 (≈ 166 µM)	128 (≈ 166 µM)	128 (≈ 166 µM)	32 (≈ 41.5 µM)	128 (≈ 166 µM)	32 (≈ 41.5 µM)	4 (≈ 5.18 µM)	32 (≈ 41.5 µM)	64 (≈ 82.9 µM)	64 (≈ 82.9 µM)
CC[C@H]1OC(=O)[C@H](C)[C@@H](OC(=O)Nc2cccc(C(F)(F)F)c2)[C@H](C)[C@@H](O[C@@H]2O[C@H](C)C[C@H](N(C)C)[C@H]2O)[C@](C)(O)C[C@@H](C)CN(C)[C@H](C)[C@H]2OC(=O)O[C@@]21C	0.5 (≈ 0.622 µM)	128 (≈ 159 µM)	64 (≈ 79.6 µM)	8 (≈ 9.95 µM)	64 (≈ 79.6 µM)	128 (≈ 159 µM)	16 (≈ 19.9 µM)	1 (≈ 1.24 µM)	8 (≈ 9.95 µM)	32 (≈ 39.8 µM)	128 (≈ 159 µM)
CC[C@H]1OC(=O)[C@H](C)[C@@H](O)[C@H](C)[C@@H](O[C@@H]2O[C@H](C)C[C@H](N(C)C)[C@H]2OC(=O)Nc2cccc(Cl)c2)[C@](C)(O)C[C@@H](C)CN(C)[C@H](C)[C@H]2OC(=O)O[C@@]21C	32 (≈ 41.5 µM)	32 (≈ 41.5 µM)	64 (≈ 83.1 µM)	32 (≈ 41.5 µM)	8 (≈ 10.4 µM)	64 (≈ 83.1 µM)	16 (≈ 20.8 µM)	1 (≈ 1.3 µM)	8 (≈ 10.4 µM)	64 (≈ 83.1 µM)	128 (≈ 166 µM)
